Reference: ChEMBL document CHEMBL4325893, “Synthesis and antibacterial profiles of targeted triclosan derivatives” (2019)
Converted amounts (≈) assume the structure as drawn.

Experiments:
Staphylococcus aureus [1] = test: Antibacterial activity against Staphylococcus aureus ATCC 6538 after 18 hrs; type: functional; details: ATCC 6538, 18 h
Outline: (§1)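 Broth microdilution in Nutrient Broth No. 2; stocks in ethanol diluted to 0.01–128 µg/ml (triclosan) or 0.25–256 µg/ml (glycosides). Overnight 37 °C NB2 cultures diluted 1 in 10^4 in saline and added to the dilutions. Incubation at 37 °C with agitation, OD read every 15 min; MIC is the lowest concentration preventing any OD rise after 18 h.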

Staphylococcus aureus [2] = test: Antibacterial activity against Staphylococcus aureus ATCC 6538P after 18 hrs; type: functional; outline: as §1
Staphylococcus aureus [3] = test: Antibacterial activity against Staphylococcus aureus ATCC 9144 after 18 hrs; type: functional; details: ATCC 9144, 18 h; outline: as §1
Staphylococcus aureus [4] = test: Antibacterial activity against Staphylococcus aureus ATCC 25923 after 18 hrs; type: functional; details: ATCC 25923, 18 h; outline: as §1
Staphylococcus aureus [5] = test: Antibacterial activity against Staphylococcus aureus ATCC 29213 after 18 hrs; type: functional; details: ATCC 29213, 18 h; outline: as §1
Staphylococcus aureus [6] = test: Antibacterial activity against Staphylococcus aureus NCTC 13758 after 18 hrs; type: functional; details: NCTC 13758, 18 h; outline: as §1
Staphylococcus aureus [7] = test: Antibacterial activity against Staphylococcus aureus OCC 104 after 18 hrs; type: functional; details: OCC 104, 18 h; outline: as §1
Staphylococcus aureus [8] = test: Antibacterial activity against Staphylococcus aureus OCC 106 after 18 hrs; type: functional; details: OCC 106, 18 h; outline: as §1
[9] = system: Staphylococcus epidermidis; test: Antibacterial activity against Staphylococcus epidermidis 155 after 18 hrs; type: functional; details: Staphylococcus epidermidis, 155, 18 h; outline: as §1
[10] = system: Staphylococcus epidermidis; test: Antibacterial activity against Staphylococcus epidermidis ATCC 12228 after 18 hrs; type: functional; details: ATCC 12228, 18 h; outline: as §1
[11] = system: Staphylococcus epidermidis; test: Antibacterial activity against Staphylococcus epidermidis ATCC 14990 after 18 hrs; type: functional; details: ATCC 14990, 18 h; outline: as §1
[12] = system: Staphylococcus haemolyticus; test: Antibacterial activity against Staphylococcus haemolyticus OCC 2223 after 18 hrs; type: functional; details: OCC 2223, 18 h
Outline: (§2)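 Broth microdilution in Nutrient Broth No. 2. Ethanol stocks were diluted in broth to 0.01–128 µg/ml for triclosan and 0.25–256 µg/ml for glycosides. Overnight 37°C NB2 cultures were diluted 1 in 10^4 in saline and added to the wells. Plates were incubated at 37°C with OD read every 15 min after agitation. MIC was the lowest concentration giving no OD increase at 18 h.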

[13] = system: Staphylococcus saprophyticus; test: Antibacterial activity against Staphylococcus saprophyticus ATCC 15305 after 18 hrs; type: functional; details: ATCC 15305, 18 h; outline: as §2
Streptococcus agalactiae = test: Antibacterial activity against Streptococcus agalactiae OCC 182 after 18 hrs; type: functional; details: OCC 182, 18 h; outline: as §2
Streptococcus pneumoniae [14] = test: Antibacterial activity against Streptococcus pneumoniae 6305 after 18 hrs; type: functional; details: Streptococcus pneumoniae, 6305, 18 h; outline: as §2
Streptococcus pneumoniae [15] = test: Antibacterial activity against Streptococcus pneumoniae ATCC 49619 after 18 hrs; type: functional; details: ATCC 49619, 18 h; outline: as §2
Streptococcus pyogenes = test: Antibacterial activity against Streptococcus pyogenes ATCC 19615 after 18 hrs; type: functional; details: ATCC 19615, 18 h; outline: as §2
Streptococcus viridans = test: Antibacterial activity against Streptococcus viridans OCC 234 after 18 hrs; type: functional; details: OCC 234, 18 h; outline: as §2
[16] = system: Salmonella enterica subsp. enterica serovar Abony; test: Antibacterial activity against Salmonella enterica subspecies enterica serotype Abony NCTC 6017 after 18 hrs; type: functional; details: NCTC 6017, 18 h; outline: as §1
[17] = Antibacterial activity against Salmonella enterica subspecies enterica serotype Arizonae OCC 706 after 18 hrs; type: functional, Salmonella enterica subsp. enterica serovar Arizonae; details: OCC 706, 18 h; outline: as §1
[18] = Antibacterial activity against Salmonella enterica subspecies enterica serotype Dublin OCC 627 after 18 hrs; type: functional, Salmonella enterica subsp. enterica serovar Dublin; details: OCC 627, 18 h; outline: as §1
Salmonella enteritidis = test: Antibacterial activity against Salmonella enterica subspecies enterica serotype Enteritidis 13076 after 18 hrs; type: functional, Salmonella enterica subsp. enterica serovar Enteritidis; details: Salmonella enterica, 13076, 18 h; outline: as §1
[19] = Antibacterial activity against Salmonella enterica subspecies enterica serotype Indiana OCC 597 after 18 hrs; type: functional, Salmonella enterica subsp. enterica serovar Indiana; details: OCC 597, 18 h; outline: as §1
[20] = Antibacterial activity against Salmonella enterica subspecies enterica serotype Infantis OCC 2133 after 18 hrs; type: functional, Salmonella enterica subsp. enterica serovar Infantis; details: OCC 2133, 18 h; outline: as §1
[21] = Antibacterial activity against Salmonella enterica subspecies enterica serotype Nottingham NCTC 7832 after 18 hrs; type: functional, Salmonella enterica subsp. enterica serovar Nottingham; details: NCTC 7832, 18 h; outline: as §1
[22] = Antibacterial activity against Salmonella enterica subspecies enterica serotype Poona NCTC 4840 after 18 hrs; type: functional, Salmonella enterica subsp. enterica serovar Poona; details: NCTC 4840, 18 h; outline: as §1
[23] = Antibacterial activity against Salmonella enterica subspecies enterica serotype Pullorum OCC 273 after 18 hrs; type: functional, Salmonella enterica subsp. enterica serovar Pullorum; details: OCC 273, 18 h; outline: as §1
Salmonella typhimurium = test: Antibacterial activity against Salmonella enterica subspecies enterica serotype typhimurium ATCC 14028 after 18 hrs; type: functional, Salmonella enterica subsp. enterica serovar Typhimurium; details: ATCC 14028, 18 h; outline: as §1
[24] = Antibacterial activity against Salmonella enterica subspecies enterica serotype Virchow NCTC 5742 after 18 hrs; type: functional, Salmonella enterica subsp. enterica serovar Virchow; details: NCTC 5742, 18 h; outline: as §1

Which MIC (Staphylococcus aureus [1]) does the source give for `OC[C@H]1O[C@@H](Oc2cc(Cl)ccc2Oc2ccc(Cl)cc2Cl)[C@H](O)[C@@H](O)[C@@H]1O` here?
Its MIC is 4 to 8 µg/mL (≈ 8.86 to 17.7 µM).

And the MIC (Staphylococcus aureus [2])?
The MIC was 4 to 8 µg/mL (≈ 8.86 to 17.7 µM).

What about the MIC (Staphylococcus aureus [3]) of the same compound?
Its MIC is 4 to 8 µg/mL (≈ 8.86 to 17.7 µM).

And the MIC (Staphylococcus aureus [4])?
Its MIC is 4 to 8 µg/mL (≈ 8.86 to 17.7 µM).

What about the MIC (Staphylococcus aureus [5]) of the same compound?
Its MIC is 4 to 8 µg/mL (≈ 8.86 to 17.7 µM).

What about the MIC (Staphylococcus aureus [6]) of the same compound?
Its MIC is 4 to 8 µg/mL (≈ 8.86 to 17.7 µM).

And the MIC (Staphylococcus aureus [7])?
Its MIC is 4 to 8 µg/mL (≈ 8.86 to 17.7 µM).

And the MIC (Staphylococcus aureus [8])?
The MIC was 4 to 8 µg/mL (≈ 8.86 to 17.7 µM).

What about the MIC [9] of the same compound?
The MIC was 8 to 16 µg/mL (≈ 17.7 to 35.4 µM).

What about the MIC [10] of the same compound?
Its MIC is 8 to 16 µg/mL (≈ 17.7 to 35.4 µM).

And the MIC [11]?
The MIC was 8 to 16 µg/mL (≈ 17.7 to 35.4 µM).

What about the MIC [12] of the same compound?
Its MIC is 16 µg/mL (≈ 35.4 µM).

And the MIC [13]?
The MIC was 64 µg/mL (≈ 142 µM).

And the MIC (Streptococcus agalactiae)?
Its MIC is 256 µg/mL (≈ 567 µM).

And the MIC (Streptococcus pneumoniae [14])?
Its MIC is 128 µg/mL (≈ 283 µM).

And the MIC (Streptococcus pneumoniae [15])?
The MIC was 128 µg/mL (≈ 283 µM).

And the MIC (Streptococcus pyogenes)?
Its MIC is 32 µg/mL (≈ 70.8 µM).

And the MIC (Streptococcus viridans)?
The MIC was 256 µg/mL (≈ 567 µM).

What about the MIC [16] of the same compound?
The MIC was 16 to 32 µg/mL (≈ 35.4 to 70.8 µM).

And the MIC [17]?
Its MIC is 16 to 32 µg/mL (≈ 35.4 to 70.8 µM).

And the MIC [18]?
The MIC was 16 to 32 µg/mL (≈ 35.4 to 70.8 µM).

What about the MIC (Salmonella enteritidis) of the same compound?
The MIC was 16 to 32 µg/mL (≈ 35.4 to 70.8 µM).

And the MIC [19]?
The MIC was 16 to 32 µg/mL (≈ 35.4 to 70.8 µM).

What about the MIC [20] of the same compound?
Its MIC is 16 to 32 µg/mL (≈ 35.4 to 70.8 µM).

And the MIC [21]?
The MIC was 16 to 32 µg/mL (≈ 35.4 to 70.8 µM).

And the MIC [22]?
Its MIC is 16 to 32 µg/mL (≈ 35.4 to 70.8 µM).

What about the MIC [23] of the same compound?
Its MIC is 16 to 32 µg/mL (≈ 35.4 to 70.8 µM).

What about the MIC (Salmonella typhimurium) of the same compound?
The MIC was 16 to 32 µg/mL (≈ 35.4 to 70.8 µM).

And the MIC [24]?
Its MIC is 16 to 32 µg/mL (≈ 35.4 to 70.8 µM).
